Where a SMILES comes first, the peptide text is derived from it. Bridges are numbered along the chain shown (N, C = ends). [ ]: non-standard residue; d: D form. The star is where a group is joined. X1 = CC[C@H](C)CCCCC(=O)*; Dab = NCC[C@H](N)C(=O)O
How the values were obtained:
BL21/pMCR-1 [1] = experiment: Microdilution MIC/MBC; format: cell-based, E. coli; details: MIC ratio BL21/pMCR-1 vs BL21/pEmpty
Method in brief: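 Broth microdilution MIC/MBC followed CLSI. Strains were E. coli BL21 carrying pET28a-mcr-1 or empty pET28a, grown in LB (pH 7.2–7.4) with 50 μg/mL kanamycin. MCR-1 expression was induced with 0.5 mM IPTG at 37°C with shaking at 220 rpm.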

BL21/pMCR-1 [2] = experiment: Time-killing kinetics; format: cell-based, E. coli; details: 16 μg/mL, 1 × 10^5 CFU/mL, IPTG, 37°C, agar plate dilution count
Method in brief: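 Suspensions of IPTG-induced BL21/pMCR-1 (1 × 10^5 CFU/mL) were sub-cultured into tubes with IPTG, with or without test compound at 4 × MIC, at 37°C. Viable counts were taken by agar plate dilution at fixed time intervals. Data are mean ± SD from three independent experiments.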

THP-1 cells [3] = experiment: NF-κB activation western blot; format: cell-based, human; details: TAK242 1 μM (infection) or 100 nM (LPS) for 1 h
Method in brief: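 THP-1 cells were differentiated with PMA (10 ng/mL, 48 h). For infection, cells got TAK242 1 μM for 1 h, then washed log-phase BL21/pEmpty or BL21/pMCR-1 at MOI 50 in serum-free medium with kanamycin and IPTG for 4 h. For LPS, cells got TAK242 100 nM for 1 h, then purified LPS (1 μg/mL) for 4 h. Cell extracts were western blotted and relative band levels quantified.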

THP-1 cells [4] = experiment: LDH release and caspase 1 western blot after OMV stimulation; format: cell-based, human; details: Wed 50 μM pre-treatment for 2 h, OMVs 20 μg protein/mL
Method in brief: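 PMA-differentiated (10 ng/mL, 48 h) THP-1 macrophages were pre-treated with DMSO or 50 μM Wed, then exposed to OMVs (20 μg protein/mL) for 4 h at 37°C, 5% CO2. OMVs came from 8 h LB culture supernatants, filtered, concentrated on 100-kDa filters and pelleted at 150,000 g for 3 h. LDH in media was read by kit as % of 0.1% Triton X-100 lysis; lysates were western blotted with chemiluminescent quantitation.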

CC[C@H](C)CCCCC(=O)N[C@@H](CCN)C(=O)N[C@H](C(=O)N[C@@H](CCN)C(=O)N[C@H]1CCNC(=O)[C@H]([C@@H](C)O)NC(=O)[C@H](CCN)NC(=O)[C@H](CCN)NC(=O)[C@H](CC(C)C)NC(=O)[C@@H](Cc2ccccc2)NC(=O)[C@H](CCN)NC1=O)[C@@H](C)O [polymyxin B, Polymyxin B sulphate] (X1-[Dab]T[Dab][Dab][Dab][dF]L[Dab][Dab]T; lactam 4-C (inferred); N-terminus assumed)
increase of MIC against BL21/pMCR-1 compared to BL21/pEmpty (BL21/pMCR-1 [1]): 8 fold | time to eradicate all bacteria (time-kill kinetics) (BL21/pMCR-1 [2]): 4 h

CCOC(=O)C1=CCCC[C@H]1S(=O)(=O)Nc1ccc(F)cc1Cl [TAK242, Resatorvid]
p-P65 and p-IκB after infection or LPS stimulation (THP-1 cells [3]): inhibited

COc1cc(O)c2c(c1)oc(=O)c1c3cc(O)c(O)cc3oc21 [Wed, wedelolactone]
macrophage cell death and caspase-1 processing after OMV stimulation (THP-1 cells [4]): markedly reduced

From article PMC10443334 (Microbial Biotechnology, 2023)
